Converted amounts (≈) assume the structure as drawn.
Experiments:
Format in all cases: functional
[1] = tested on: Escherichia coli; assay: Growth inhibition of Escherichia coli NCIM 2688 at 3 ug/ml measured after 8 hrs relative to control; conditions: NCIM 2688, 8 h, read-out: GI
Procedure, shortened: (§1)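 Bacteria grown in LB at 37 °C and 180 rpm to OD 1. Compounds added to wells, then 0.1% inoculum of 1 OD culture (620 nm). Growth read as OD at 620 nm after 8 h for gram-negative and after 12 h for gram-positive strains.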

[2] = tested on: Mycobacterium tuberculosis; assay: Growth inhibition of Mycobacterium bovis BCG ATCC 35743 at active stage measured after 8 days by nitrate reductase dye based two fold dilution method; conditions: BCG str. ATCC 35743, 192 h
Procedure, shortened: (§2)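 M. bovis BCG was grown in Dubos medium and assayed in Mycobacterium pheli minimal medium (pH 6.6), with compounds from DMSO stocks. Incubation lasted 8 days for active and 12 days for dormant cultures. Viability was read by nitrate reductase at 540 nm against cell-free blanks, with vehicle set as 100% growth. Primary screen was at 30, 10 and 3 µg/ml, in triplicate, mean ± SD. MIC was taken from dose-response curves.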

[3] = Antifungal activity against Fusarium oxysporum NCIM 1332 by standard agar method
Procedure, shortened: (§3)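 MICs determined by standard agar method; DMSO as solvent control.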

[4] = tested on: Staphylococcus aureus; assay: Growth inhibition of Staphylococcus aureus NCIM 2010 at 30 ug/ml measured after 12 hrs relative to control; conditions: NCIM 2010, 12 h, read-out: GI; procedure, shortened: as §1
[5] = tested on: Bacillus subtilis; assay: Growth inhibition of Bacillus subtilis NCIM 2079 at 10 ug/ml measured after 12 hrs relative to control; conditions: NCIM 2079, 12 h, read-out: GI; procedure, shortened: as §1
[6] = tested on: Mycobacterium tuberculosis; assay: Growth inhibition of Mycobacterium bovis BCG ATCC 35743 at dormant stage at 30 ug/ml measured after 12 days by nitrate reductase dye based two fold dilution method relative to control; conditions: BCG str. ATCC 35743, 288 h, read-out: GI; procedure, shortened: as §2
[7] = tested on: Staphylococcus aureus; assay: Growth inhibition of Staphylococcus aureus NCIM 2010 at 3 ug/ml measured after 12 hrs relative to control; conditions: NCIM 2010, 12 h, read-out: GI; procedure, shortened: as §1
[8] = tested on: Escherichia coli; assay: Antibacterial activity against Escherichia coli NCIM 2688 measured after 8 hrs; conditions: NCIM 2688, 8 h; procedure, shortened: as §1
[9] = tested on: Pseudomonas fluorescens; assay: Antibacterial activity against Pseudomonas fluorescens NCIM 2036 measured after 8 hrs; conditions: NCIM 2036, 8 h; procedure, shortened: as §1
[10] = tested on: Escherichia coli; assay: Growth inhibition of Escherichia coli NCIM 2688 at 10 ug/ml measured after 8 hrs relative to control; conditions: NCIM 2688, 8 h, read-out: GI; procedure, shortened: as §1
[11] = tested on: Candida albicans; assay: Antifungal activity against Candida albicans NCIM 3471 by standard agar method; procedure, shortened: as §3
[12] = tested on: Escherichia coli; assay: Growth inhibition of Escherichia coli NCIM 2688 at 30 ug/ml measured after 8 hrs relative to control; conditions: NCIM 2688, 8 h, read-out: GI; procedure, shortened: as §1
[13] = tested on: Bacillus subtilis; assay: Antibacterial activity against Bacillus subtilis NCIM 2079 measured after 12 hrs; conditions: NCIM 2079, 12 h; procedure, shortened: as §1
[14] = tested on: Staphylococcus aureus; assay: Antibacterial activity against of Staphylococcus aureus NCIM 2010 measured after 12 hrs; conditions: NCIM 2010, 12 h; procedure, shortened: as §1
[15] = Antifungal activity against Cryptococcus neoformans NCIM 576 by standard agar method; procedure, shortened: as §3
[16] = tested on: Mycobacterium tuberculosis; assay: Growth inhibition of Mycobacterium tuberculosis H37Ra ATCC 25177 at dormant stage measured after 12 days by XTT dye based two fold dilution method; conditions: H37Ra ATCC 25177, 288 h
Procedure, shortened: (§4)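 MTB H37Ra was grown in Dubos medium, then exposed in Mycobacterium pheli minimal medium (pH 6.6) to compounds dissolved in DMSO. The assay ended on day 8 (active) or day 12 (dormant). Viable cells were measured by XTT reduction menadione assay at 470 nm, blank-corrected, relative to vehicle control. Triplicates were expressed as mean ± SD. MIC came from dose-response curves.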

[17] = tested on: Bacillus subtilis; assay: Growth inhibition of Bacillus subtilis NCIM 2079 at 30 ug/ml measured after 12 hrs relative to control; conditions: NCIM 2079, 12 h, read-out: GI; procedure, shortened: as §1
[18] = tested on: Aspergillus niger; assay: Antifungal activity against Aspergillus niger NCIM 1196 by standard agar method; procedure, shortened: as §3
[19] = tested on: Mycobacterium tuberculosis; assay: Growth inhibition of Mycobacterium bovis BCG ATCC 35743 at dormant stage at 10 ug/ml measured after 12 days by nitrate reductase dye based two fold dilution method relative to control; conditions: BCG str. ATCC 35743, 288 h, read-out: GI; procedure, shortened: as §2
[20] = tested on: Aspergillus flavus; assay: Antifungal activity against Aspergillus flavus NCIM 539 by standard agar method; procedure, shortened: as §3
[21] = tested on: Pseudomonas fluorescens; assay: Growth inhibition of Pseudomonas fluorescens NCIM 2036 at 30 ug/ml measured after 8 hrs relative to control; conditions: NCIM 2036, 8 h, read-out: GI; procedure, shortened: as §1
[22] = tested on: Pseudomonas fluorescens; assay: Growth inhibition of Pseudomonas fluorescens NCIM 2036 at 10 ug/ml measured after 8 hrs relative to control; conditions: NCIM 2036, 8 h, read-out: GI; procedure, shortened: as §1
[23] = tested on: Bacillus subtilis; assay: Growth inhibition of Bacillus subtilis NCIM 2079 at 3 ug/ml measured after 12 hrs relative to control; conditions: NCIM 2079, 12 h, read-out: GI; procedure, shortened: as §1
[24] = tested on: Mycobacterium tuberculosis; assay: Growth inhibition of Mycobacterium tuberculosis H37Ra ATCC 25177 at active stage measured after 8 days by XTT dye based two fold dilution method; conditions: H37Ra ATCC 25177, 192 h; procedure, shortened: as §4
[25] = tested on: Mycobacterium tuberculosis; assay: Growth inhibition of Mycobacterium bovis BCG ATCC 35743 at dormant stage measured after 12 days by nitrate reductase dye based two fold dilution method; conditions: BCG str. ATCC 35743, 288 h; procedure, shortened: as §2
[26] = tested on: Staphylococcus aureus; assay: Growth inhibition of Staphylococcus aureus NCIM 2010 at 10 ug/ml measured after 12 hrs relative to control; conditions: NCIM 2010, 12 h, read-out: GI; procedure, shortened: as §1
[27] = tested on: Mycobacterium tuberculosis; assay: Growth inhibition of Mycobacterium bovis BCG ATCC 35743 at dormant stage at 3 ug/ml measured after 12 days by nitrate reductase dye based two fold dilution method relative to control; conditions: BCG str. ATCC 35743, 288 h, read-out: GI; procedure, shortened: as §2
[28] = tested on: Pseudomonas fluorescens; assay: Growth inhibition of Pseudomonas fluorescens NCIM 2036 at 3 ug/ml measured after 8 hrs relative to control; conditions: NCIM 2036, 8 h, read-out: GI; procedure, shortened: as §1

What does the source list for `Cc1ccc2nc(Cl)c(/C=C3\SC(=S)N(CC(=O)O)C3=O)cc2c1`?
inhibition of growth at 3 µg/mL [1]: -1.08%; IC50 [2]: > 30 µg/mL; IC90 [2]: > 30 µg/mL; MIC [3]: 150 µg/mL (≈ 396 µM); inhibition of growth at 30 µg/mL [4]: -5.17%; inhibition of growth at 10 µg/mL [5]: -6.38%; inhibition of growth at 30 µg/mL [6]: -0.24%; inhibition of growth at 3 µg/mL [7]: 0.77%; MIC [8]: > 30 µg/mL; MIC [9]: > 30 µg/mL; inhibition of growth at 10 µg/mL [10]: 0.409%; MIC [11]: 125 µg/mL (≈ 330 µM); inhibition of growth at 30 µg/mL [12]: -6.72%; MIC [13]: > 30 µg/mL; MIC [14]: > 30 µg/mL; MIC [15]: 125 µg/mL (≈ 330 µM); IC50 [16]: > 30 µg/mL; IC90 [16]: > 30 µg/mL; inhibition of growth at 30 µg/mL [17]: 1.48%; MIC [18]: 175 µg/mL (≈ 462 µM); inhibition of growth at 10 µg/mL [19]: 13.5%; MIC [20]: 150 µg/mL (≈ 396 µM); inhibition of growth at 30 µg/mL [21]: 13.2%; inhibition of growth at 10 µg/mL [22]: -7.54%; inhibition of growth at 3 µg/mL [23]: -24.1%; IC50 [24]: > 30 µg/mL; IC90 [24]: > 30 µg/mL; IC50 [25]: > 30 µg/mL; IC90 [25]: > 30 µg/mL; inhibition of growth at 10 µg/mL [26]: -6.18%; inhibition of growth at 3 µg/mL [27]: 14.9%; inhibition of growth at 3 µg/mL [28]: -67.2%

With `Cc1ccc2cc(/C=C3\SC(=S)N(CCC(=O)O)C3=O)c(Cl)nc2c1` as the compound, how does the inhibition of growth at 3 µg/mL [1] read?
The inhibition of growth at 3 µg/mL was 18.5%.

And the IC50 [2]?
Its IC50 is over 30 µg/mL.

And the IC90 [2]?
Its IC90 is over 30 µg/mL.

And the MIC [3]?
The MIC was 100 µg/mL (≈ 255 µM).

And the inhibition of growth at 30 µg/mL [4]?
The inhibition of growth at 30 µg/mL was -15%.

And the inhibition of growth at 10 µg/mL [5]?
The inhibition of growth at 10 µg/mL was -5.45%.

And the inhibition of growth at 30 µg/mL [6]?
The inhibition of growth at 30 µg/mL was -9.18%.

What about the inhibition of growth at 3 µg/mL [7] of the same compound?
The inhibition of growth at 3 µg/mL was -6.25%.

What about the MIC [8] of the same compound?
The MIC was over 30 µg/mL.

What about the MIC [9] of the same compound?
The MIC was over 30 µg/mL.

And the inhibition of growth at 10 µg/mL [10]?
Its inhibition of growth at 10 µg/mL is 28.8%.

And the MIC [11]?
Its MIC is 25 µg/mL (≈ 63.6 µM).

What about the inhibition of growth at 30 µg/mL [12] of the same compound?
Its inhibition of growth at 30 µg/mL is 10.3%.

And the MIC [13]?
Its MIC is over 30 µg/mL.

And the MIC [14]?
The MIC was over 30 µg/mL.

What about the MIC [15] of the same compound?
The MIC was 150 µg/mL (≈ 382 µM).

What about the IC50 [16] of the same compound?
Its IC50 is over 30 µg/mL.

What about the IC90 [16] of the same compound?
The IC90 was over 30 µg/mL.

And the inhibition of growth at 30 µg/mL [17]?
The inhibition of growth at 30 µg/mL was -7.94%.

And the MIC [18]?
The MIC was 150 µg/mL (≈ 382 µM).

What about the inhibition of growth at 10 µg/mL [19] of the same compound?
The inhibition of growth at 10 µg/mL was 7.51%.

What about the MIC [20] of the same compound?
Its MIC is 150 µg/mL (≈ 382 µM).

And the inhibition of growth at 30 µg/mL [21]?
Its inhibition of growth at 30 µg/mL is 6.75%.

What about the inhibition of growth at 10 µg/mL [22] of the same compound?
The inhibition of growth at 10 µg/mL was 17.1%.

What about the inhibition of growth at 3 µg/mL [23] of the same compound?
The inhibition of growth at 3 µg/mL was -6.11%.

And the IC50 [24]?
Its IC50 is over 30 µg/mL.

And the IC90 [24]?
Its IC90 is over 30 µg/mL.

And the IC50 [25]?
Its IC50 is over 30 µg/mL.

And the IC90 [25]?
Its IC90 is over 30 µg/mL.

What about the inhibition of growth at 10 µg/mL [26] of the same compound?
Its inhibition of growth at 10 µg/mL is -17.8%.

And the inhibition of growth at 3 µg/mL [27]?
The inhibition of growth at 3 µg/mL was 19.1%.

And the inhibition of growth at 3 µg/mL [28]?
Its inhibition of growth at 3 µg/mL is 5.88%.
